Test results reported in ChEMBL document CHEMBL1139492, “Structure-activity relationships and effects on neuroactive steroid synthesis in a series of 2-phenylimidazo[1,2-a]pyridineacetamide peripheral benzodiazepine receptors ligands” (J Med Chem, 2005).

What was measured:
[1] = system: Rattus norvegicus; assay: Effect of the 25 mg/kg compound on progesterone concentration in rat plasma after 30 min of intraperitoneal administration; assay type: functional, organism-based; design: dose 25 mg/kg
How it was run: (§1)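 Male Sprague–Dawley rats, about 60 days old, given 25 mg/kg ip in saline with three drops Tween 80 per 5 mL, 0.3 mL/100 g; sampled 30 min later. Brain taken after focused microwave irradiation of the head, plasma after guillotine. Cortex and plasma extracted with ethyl acetate; steroids measured by radioimmunoassay. Results in ng/g tissue, at least eight rats per group, compared with vehicle-treated rats.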

[2] = biological target: T1, Translocator protein (Rattus norvegicus, UniProt P16257); assay: Displacement of [3H]PK11195 from peripheral benzodiazepine receptor of rat cerebral cortex; assay type: tissue-based
T1 sequence (P16257 whole entry, looked up): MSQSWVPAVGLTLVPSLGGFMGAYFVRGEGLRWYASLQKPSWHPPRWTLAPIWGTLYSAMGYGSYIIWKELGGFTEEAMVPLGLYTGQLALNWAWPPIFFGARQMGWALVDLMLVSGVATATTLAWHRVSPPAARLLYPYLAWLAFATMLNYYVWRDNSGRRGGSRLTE
How it was run: (§2)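 Rat tissue (cerebral cortex, ovary) homogenised in 50 vol PBS pH 7.4 at 4 °C, spun at 40 000g for 30 min, washed, resuspended in 10 vol PBS. […] Filtration on polyethyleneimine-soaked GF/B filters, scintillation counting. […] Means of three experiments in duplicate; Ki reported.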

[3] = biological target: T1, Translocator protein; assay: Inhibitory concentration against peripheral benzodiazepine receptor of rat cerebral cortex; assay type: tissue-based; how it was run: as §2
[4] = system: Rattus norvegicus; assay: Effect of the 25 mg/kg compound on progesterone concentration in rat cerebral cortex after 30 min of intraperitoneal administration; assay type: functional, organism-based; design: dose 25 mg/kg; how it was run: as §1
[5] = biological target: T1, Translocator protein; assay: Inhibitory concentration against peripheral benzodiazepine receptor of rat ovary; assay type: tissue-based, Female gonad; how it was run: as §2
[6] = biological target: GABA-A receptor; anion channel; assay: Displacement of [3H]flunitrazepam from central benzodiazepine GABA-A receptor of rat cerebral cortex; assay type: tissue-based
How it was run: (§3)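 Rat cerebral cortex homogenised in 50 vol ice-cold 50 mM Tris-HCl pH 7.4, spun twice at 20 000g for 10 min. Membranes (0.4–0.5 mg protein) incubated with [3H]flunitrazepam for 60 min at 0 °C. Rapid filtration on GF/B filters, scintillation counting. Nonspecific binding with 5 μM diazepam. Means of three experiments in duplicate; Ki reported.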

[7] = system: Rattus norvegicus; assay: Effect of the 25 mg/kg compound on 3-alpha,5alpha-THDOC concentration in rat cerebral cortex after 30 min of intraperitoneal administration; assay type: functional, organism-based; design: dose 25 mg/kg; how it was run: as §1
[8] = biological target: GABA-A receptor; anion channel; assay: Inhibitory concentration of central benzodiazepine GABA-A receptor of rat cerebral cortex; assay type: tissue-based; how it was run: as §3
[9] = system: Rattus norvegicus; assay: Effect of the 25 mg/kg compound on 3-alpha,5alpha-THDOC concentration in rat plasma after 30 min of intraperitoneal administration; assay type: functional, organism-based; design: dose 25 mg/kg; how it was run: as §1
[10] = system: Rattus norvegicus; assay: Effect of the 25 mg/kg compound on 3-alpha,5alpha-THPROG concentration in rat plasma after 30 min of intraperitoneal administration; assay type: functional, organism-based; design: dose 25 mg/kg; how it was run: as §1
[11] = biological target: Benzodiazepine receptors; peripheral & central (Rattus norvegicus) (UniProt O09028+P15431+P18506+P18508+P19969+P20236+P23574+P23576+P28471+P28473+P30191+P62813+P63079+P63138+Q91ZM7+Q9ES14+P16257); assay: Ratio of inhibition for peripheral benzodiazepine receptor of rat ovary and central benzodiazepine GABA-A receptor; assay type: tissue-based; design: scale not given here; details: Female gonad
[12] = system: Rattus norvegicus; assay: Effect of the 25 mg/kg compound on 3-alpha,5alpha-THPROG concentration in rat cerebral cortex after 30 min of intraperitoneal administration; assay type: functional, organism-based; design: dose 25 mg/kg; how it was run: as §1
[13] = biological target: T1, Translocator protein; assay: Displacement of [3H]-PK11195 from peripheral benzodiazepine receptor of rat ovary; assay type: tissue-based, Female gonad; how it was run: as §2

SMILES	Concentration [1]	Ki [2]	IC50 [3]	Concentration [4]	IC50 [5]	Ki [6]	Concentration [7]	pIC50 [8]	Concentration [9]	Concentration [10]	Selectivity index [11]	Concentration [12]	Ki [13]
CCCCN(CCCC)C(=O)Cc1c(-c2ccc(Cl)cc2)nc2c(Cl)cc(Cl)cn12	19 ng/mL	2.68 nM	5.2 nM	11.5 ng/g	18.6 nM	7750 nM	3.5 ng/g	5	16.2 ng/mL	27.5 ng/mL	2.73	9.1 ng/g	13.2 nM
CCCCN(C(=O)Cc1c(-c2ccccc2)nc2c(Cl)cc(Cl)cn12)c1ccccc1	17.3 ng/mL	6.78 nM	11.5 nM	5.8 ng/g	4.6 nM	6880 nM	2.6 ng/g	5	8.9 ng/mL	21.3 ng/mL	3.34	16.3 ng/g	3.5 nM
O=C(Cc1c(-c2ccc(Cl)cc2)nc2c(Cl)cc(Cl)cn12)N1CCCCC1	12.2 ng/mL	3.05 nM	5 nM	7.8 ng/g	92 nM	7590 nM	2.9 ng/g	5	9.6 ng/mL	19.4 ng/mL	2.04	7.3 ng/g	65.4 nM
CCCCN(C)C(=O)Cc1c(-c2ccc(Cl)cc2)nc2c(Cl)cc(Cl)cn12	14.9 ng/mL	0.302 nM	0.45 nM	8.9 ng/g	3.3 nM	6880 nM	3.9 ng/g	5	8.1 ng/mL	16.2 ng/mL	3.48	7.4 ng/g	2.46 nM
CCCCN(C)C(=O)Cc1c(-c2ccccc2)nc2c(Cl)cc(Cl)cn12	13.6 ng/mL	2.16 nM	3.5 nM	10.6 ng/g	2.3 nM		4.1 ng/g	5	10.4 ng/mL	16.5 ng/mL	3.64	9.2 ng/g	1.72 nM
CN(C(=O)Cc1c(-c2ccc(Cl)cc2)nc2c(Cl)cc(Cl)cn12)c1ccccc1	13.9 ng/mL	0.203 nM	0.33 nM	7.2 ng/g	1.7 nM	6880 nM	2.8 ng/g	5	8.3 ng/mL	20.3 ng/mL	3.77	7.4 ng/g	1.27 nM
CCCCN(CCCC)C(=O)Cc1c(-c2ccc(Cl)cc2)nc2c(Cl)cccn12	26 ng/mL	4.64 nM	7.87 nM	10.3 ng/g	22.6 nM	6880 nM	2.9 ng/g	5	14.9 ng/mL	23.4 ng/mL	7.65	8.8 ng/g	17.2 nM
C=CCN(CC=C)C(=O)Cc1c(-c2ccc(Cl)cc2)nc2c(Cl)cc(Cl)cn12	12.2 ng/mL	4.77 nM	8.09 nM	11.5 ng/g	5.6 nM	7750 nM	3.2 ng/g	5	9 ng/mL	18.1 ng/mL	3.25	8.6 ng/g	4.06 nM
